# Experiments:
# Mus musculus [1] = species: Mus musculus; experiment: Effective dose required for 50% reduction of the control response was obtained by graphical interpolation rotarod performance; assay type: functional
# Summary of the method: (§1)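 Oral dosing in mice; rod rotating at 5 rpm tested at 60 min after dosing, counting animals falling off within 2 min. ED50 by graphical interpolation.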
# Mus musculus [2] = species: Mus musculus; experiment: Dose required to prevent convulsion and death in 50% of mice during a 2 hr observation was obtained by graphical interpolation anti-pentylenetetrazole; assay type: functional
# Summary of the method: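 Groups of five mice dosed orally, then challenged 60 min later with 125 mg/kg pentylenetetrazol subcutaneously. ED50 = dose preventing convulsion and death in 50% of animals over a 2 h observation, by graphical interpolation.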
# Mus musculus [3] = species: Mus musculus; experiment: Minimum effective dose (MED) required for the potentiation of thiopental sodium induced loss of the righting reflex; assay type: functional; conditions: read-out: MED
# Summary of the method: (§2)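 Five mice per group dosed orally; 60 min later challenged with thiopental sodium 35 mg/kg intravenously. Minimum effective dose potentiating thiopental-induced anesthesia determined.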
# [4] = (§3) Lethal dose (LD50) required to inhibit the spontaneous motor activity.; assay type: toxicity, organism-based; conditions: mouse, in vivo
# Summary of the method: (§4)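 Acute oral toxicity in mice, groups of one to three animals, deaths assessed on day 7 after administration. LD50 by graphical interpolation.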
# [5] = Lethal dose (LD50) required to inhibit the spontaneous motor activity; assay type: toxicity, organism-based; conditions: mouse, in vivo; summary of the method: as §4
# Mus musculus [6] = species: Mus musculus; experiment: Antifighting activity was measured by the antagonism against foot-shock induced fighting; assay type: functional
# Summary of the method: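 Mice dosed orally; pairs confined under inverted glass enclosure and given foot shock (5 Hz, 2 ms, DC 50 V); pairs with 15-20 fighting episodes in 3 min selected. Five pairs per dose; responses counted before and at 60 min after dosing. ED50 (50% inhibition) by graphical interpolation.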
# Mus musculus [7] = species: Mus musculus; experiment: Effective dose required for 50% reduction of the control response in mice was obtained by graphical interpolation rotarod performance; assay type: functional; summary of the method: as §1
# Mus musculus [8] = experiment: Spontaneous motor activity of mice was estimated after 60 minutes of oral administration.; assay type: functional; design: unit not given here
# Summary of the method: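 Oral dosing in mice; activity quantitated with an activity meter over 10 min starting 60 min after dosing. Five groups of three mice per dose.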
# Mus musculus [9] = species: Mus musculus; experiment: Minimum effective dose (MED) required for the potentiation of thiopental sodium induced loss of the righting reflex (Students t test).; assay type: functional; conditions: read-out: MED; summary of the method: as §2
# Mus musculus [10] = experiment: as §3; assay type: functional; summary of the method: as §4
Structure (SMILES),ED50 (Mus musculus [1]) [mg/kg],ED50 (Mus musculus [2]) [mg/kg],minimal effective dose (Mus musculus [3]) [mg/kg],LD50 [4] [mg/kg],LD50 [5] [mg/kg],ED50 for inhibition of foot-shock induced fighting (Mus musculus [6]),ED50 (Mus musculus [7]) [mg/kg],Activity (Mus musculus [8]),minimal effective dose (Mus musculus [9]) [mg/kg],LD50 (Mus musculus [10]) [mg/kg]
NCC(=O)NCC(=O)Nc1ccc(Cl)cc1C(=O)c1ccccc1Cl,> 100,22,10,> 1000,–,–,–,–,–,–
NCC(=O)NCC(=O)Nc1ccc(Cl)cc1C(=O)c1ccccn1,59.5,2.8,–,–,–,–,–,–,–,–
NCC(=O)NCC(=O)Nc1ccc(Cl)cc1C(=O)c1ccccc1,–,14.1,25,–,> 1000,14.6,52.4,–,–,–
CCN(CC)CCN(C(=O)CNC(=O)CN)c1ccc(Cl)cc1C(=O)c1ccccc1,> 100,5.7,5,> 1000,–,–,–,–,–,–
CN(C(=O)CNC(=O)[C@H](N)Cc1ccccc1)c1ccc(Cl)cc1C(=O)c1ccccc1Cl,77.1,4.8,10,> 1000,–,20.4,–,>50,–,–
CCN(CC)CCN(C(=O)CNC(=O)CN)c1ccc(Cl)cc1C(=O)c1ccccc1F,50.8,1.98,–,> 1000,–,9.4,–,25,–,–
CC(C)N(C(=O)CNC(=O)CN)c1ccc(Cl)cc1C(=O)c1ccccc1,> 100,15.8,–,–,> 1000,–,–,–,–,–
CN(C(=O)CNC(=O)[C@@H](N)Cc1ccccc1)c1ccc(Cl)cc1C(=O)c1ccccc1Cl,52.2,1,1,> 1000,–,10.2,–,>50,–,–
CC(C)C(N)C(=O)NCC(=O)N(C)c1ccc(Cl)cc1C(=O)c1ccccc1Cl (stereo unspecified),> 100,1.6,–,750,–,–,–,>25,–,–
CN(C(=O)CNC(=O)C(N)Cc1ccccc1)c1ccc(Cl)cc1C(=O)c1ccccc1 (stereo unspecified),70.7,3.9,5,> 1000,–,15.1,–,23.4,–,–
CC(C)CC(N)C(=O)NCC(=O)Nc1ccc(Cl)cc1C(=O)c1ccccc1 (stereo unspecified),> 100,15.9,25,> 1000,–,–,–,–,–,–
CN(C(=O)CNC(=O)CN)c1ccc(Cl)cc1C(=O)c1ccccc1F,16.7,0.3,0.1,> 1000,–,1.6,–,3.1,–,–
CCc1cc(C(=O)c2ccccc2)c(NC(=O)CNC(=O)CN)s1,> 100,> 100,–,–,–,–,–,–,–,–
CC(C)C(N)C(=O)NCC(=O)N(C)c1ccc(Cl)cc1C(=O)c1ccccc1 (stereo unspecified),73.5,3.4,10,> 1000,–,21.5,–,>50,–,–
CC(N)C(=O)NCC(=O)Nc1ccc(Cl)cc1C(=O)c1ccccc1 (stereo unspecified),–,–,–,> 1000,–,–,–,–,–,–
CN(C(=O)CNC(=O)C(N)Cc1ccccc1)c1ccc(Cl)cc1C(=O)c1ccccc1Cl (stereo unspecified),37.5,1.6,5,> 1000,–,17.1,–,5.5,–,–
CC(C)C(N)C(=O)NCC(=O)Nc1ccc(Cl)cc1C(=O)c1ccccc1 (stereo unspecified),> 100,27.4,–,> 1000,–,–,–,–,–,–
CN(C(=O)CNC(=O)CN)c1ccc(Cl)cc1C(=O)c1ccccc1,29.4,1,2.5,750,–,10.5,–,15.1,–,–
NC(C(=O)NCC(=O)Nc1ccc(Cl)cc1C(=O)c1ccccc1)c1ccccc1 (stereo unspecified),> 100,27.4,–,> 1000,–,–,–,–,–,–
CNC1=Nc2ccc(Cl)cc2C(c2ccccc2)=[N+]([O-])C1 [CHLORDIAZEPOXIDE],82.3,2.71,–,–,–,–,–,56.09,2.5,1080
CN1C(=O)CN=C(c2ccccc2)c2cc(Cl)ccc21 [DIAZEPAM],17.7,–,–,–,–,–,–,8.45,0.5,–
CN(C(=O)CNC(=O)CN)c1ccc(Cl)cc1C(=O)c1ccccc1Cl [LORZAFONE ANHYDROUS],35.4,0.56,0.5,> 1000,–,3.2,–,1.4,–,–
